In series [1] the test system is P388. Nature of the series: Antitumor activity against mouse P388 cells allografted in female CDF1 mouse assessed as disease cures by measuring 30-days host survival at 200 mg/kg, ip administered daily for 9 days as saline with Tween-80 solution starting 24 hrs after tumor inoculation relative to control. The conditions noted are these: route intraperitoneal. It is filed as functional. The procedure, abridged:
(§1)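 P388 ascitic cell inoculum given ip to CDF1 mice of the sex in each line. Nine daily ip doses in saline with Tween-80 as vehicle, starting 24 h after inoculation. Median survival time expressed as %T/C (>125 significant); "cure" defined as 30-day survival.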

Series [2] relates to P388. Nature of the series: Antitumor activity against mouse P388 cells allografted in female CDF1 mouse assessed as change in body weight at 13.5 mg/kg, ip administered daily for 9 days as saline with Tween-80 solution starting 24 hrs after tumor inoculation. The format is functional. The conditions noted are these: route intraperitoneal. The procedure, abridged:
(§2)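 Ascitic fluid carrying P388 cells was inoculated ip. Compound was given ip in nine daily doses, starting 24 h after inoculation, in Klucel (hydroxypropylcellulose) suspension or in saline with Tween-80. Body-weight difference (treated minus control) was recorded on day 5. Survival was scored as %T/C of median survival time, and 30-day survival counted as cure.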

Series [3] deals with P388. Description: Antitumor activity against mouse P388 cells allografted in female CDF1 mouse assessed as change in body weight at 400 mg/kg, ip administered daily for 9 days as saline with Tween-80 solution starting 24 hrs after tumor inoculation. It is filed as functional. The conditions noted are these: route intraperitoneal. The procedure, abridged:
as §2

Series [4] deals with Mus musculus. Nature of the series: Toxicity in female CDF1 mouse allografted with mouse P388 cells assessed as animal survival at 13.5 mg/kg, ip administered daily for 9 days as saline with Tween-80 solution starting 24 hrs after tumor inoculation. The conditions noted are these: in vivo. It is filed as organism-based. Also on record: dose 13.5 mg/kg, route intraperitoneal. The procedure, abridged:
(§3)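 P-388 leukemia ascitic fluid implanted ip. Compound dosed ip in saline with Tween-80 vehicle, once daily for nine doses from 24 h after tumor inoculation. Acute toxicity scored as toxicity-day survivors per group. Survival was followed up to 30 days, with 30-day survival counted as "cure". Follows NCI screening protocols.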

For series [5], the system named is P388. Description: Antitumor activity against mouse P388 cells allografted in female CDF1 mouse assessed as disease cures by measuring 30-days host survival at 100 mg/kg, ip administered daily for 9 days as saline with Tween-80 solution starting 24 hrs after tumor inoculation relative to control. It is filed as functional. The note with it: route intraperitoneal. The procedure, abridged:
as §1

The subject of series [6] is P388. Nature of the series: Antitumor activity against mouse P388 cells allografted in female CDF1 mouse assessed as change in body weight at 27 mg/kg, ip administered daily for 9 days as saline with Tween-80 solution starting 24 hrs after tumor inoculation. The conditions noted are these: route intraperitoneal. The format is functional. The procedure, abridged: as §2

In series [7] the test system is P388. Nature of the series: Antitumor activity against mouse P388 cells allografted in female CDF1 mouse assessed as disease cures by measuring 30-days host survival at 400 mg/kg, ip administered daily for 9 days as saline with Tween-80 solution starting 24 hrs after tumor inoculation relative to control. It is filed as functional. The conditions noted are these: route intraperitoneal. The procedure, abridged:
as §1

For series [8], the system named is P388. Description: Antitumor activity against mouse P388 cells allografted in female CDF1 mouse assessed as disease cures by measuring 30-days host survival at 13.5 mg/kg, ip administered daily for 9 days as saline with Tween-80 solution starting 24 hrs after tumor inoculation relative to control. The format is functional. The note with it: route intraperitoneal. The procedure, abridged:
as §1

In series [9] the test system is Mus musculus. Nature of the series: Toxicity in female CDF1 mouse allografted with mouse P388 cells assessed as animal survival at 54 mg/kg, ip administered daily for 9 days as saline with Tween-80 solution starting 24 hrs after tumor inoculation. Also on record: dose 54 mg/kg, route intraperitoneal. The format is organism-based. The note with it: in vivo. The procedure, abridged:
as §3

Series [10] concerns P388. Description: Antitumor activity against mouse P388 cells allografted in female CDF1 mouse assessed as change in body weight at 200 mg/kg, ip administered daily for 9 days as saline with Tween-80 solution starting 24 hrs after tumor inoculation. The conditions noted are these: route intraperitoneal. The format is functional. The procedure, abridged:
as §2

Series [11] relates to Mus musculus. Description: Toxicity in female CDF1 mouse allografted with mouse P388 cells assessed as animal survival at 27 mg/kg, ip administered daily for 9 days as saline with Tween-80 solution starting 24 hrs after tumor inoculation. The format is organism-based. Also on record: dose 27 mg/kg, route intraperitoneal. The note with it: in vivo. The procedure, abridged:
as §3

For series [12], the system named is P388. Nature of the series: Antitumor activity against mouse P388 cells allografted in female CDF1 mouse assessed as disease cures by measuring 30-days host survival at 27 mg/kg, ip administered daily for 9 days as saline with Tween-80 solution starting 24 hrs after tumor inoculation relative to control. It is filed as functional. The conditions noted are these: route intraperitoneal. The procedure, abridged:
as §1

In series [13] the test system is P388. Description: Antitumor activity against mouse P388 cells allografted in female CDF1 mouse assessed as change in body weight at 54 mg/kg, ip administered daily for 9 days as saline with Tween-80 solution starting 24 hrs after tumor inoculation. It is filed as functional. The note with it: route intraperitoneal. The procedure, abridged: as §2
Series [14] has as its system Mus musculus. Description: Toxicity in female CDF1 mouse allografted with mouse P388 cells assessed as animal survival at 100 mg/kg, ip administered daily for 9 days as saline with Tween-80 solution starting 24 hrs after tumor inoculation. The format is organism-based. Also on record: dose 100 mg/kg, route intraperitoneal. The note with it: in vivo. In a few lines:
as §3

Series [15] concerns P388. Nature of the series: Antitumor activity against mouse P388 cells allografted in female CDF1 mouse assessed as change in body weight at 100 mg/kg, ip administered daily for 9 days as saline with Tween-80 solution starting 24 hrs after tumor inoculation. The format is functional. The note with it: route intraperitoneal. The procedure, abridged: as §2
The subject of series [16] is P388. Description: Antitumor activity against mouse P388 cells allografted in female CDF1 mouse assessed as disease cures by measuring 30-days host survival at 54 mg/kg, ip administered daily for 9 days as saline with Tween-80 solution starting 24 hrs after tumor inoculation relative to control. The conditions noted are these: route intraperitoneal. The format is functional. The procedure, abridged: as §1

The subject of series [17] is Mus musculus. Description: Toxicity in female CDF1 mouse allografted with mouse P388 cells assessed as animal survival at 200 mg/kg, ip administered daily for 9 days as saline with Tween-80 solution starting 24 hrs after tumor inoculation. It is filed as organism-based. Also noted: dose 200 mg/kg, route intraperitoneal. The conditions noted are these: in vivo. In a few lines: as §3

Series [18] relates to Mus musculus. Nature of the series: Toxicity in female CDF1 mouse allografted with mouse P388 cells assessed as animal survival at 400 mg/kg, ip administered daily for 9 days as saline with Tween-80 solution starting 24 hrs after tumor inoculation. Also on record: dose 400 mg/kg, route intraperitoneal. It is filed as organism-based. The conditions noted are these: in vivo. The procedure, abridged: as §3

Consider 1 molecule from ChEMBL document CHEMBL3244396, “Synthesis and antileukemic activity of 5-substituted 2,3-dihydro-6,7-bis(hydroxymethyl)-1H-pyrrolizine diesters” (J Med Chem, 1977).

Molecules are shown by their SMILES.

As usually defined, the T/C is the ratio of treated to control. On to `OCc1c(CO)c(-c2ccc(Cl)c(Cl)c2)n2c1CCC2`, for which the T/C was 116% in series [1]; 116% in series [5]; 127% in series [7]; 107% in series [8]; 109% in series [12]; 109% in [16]. For the same molecule, the Activity is 0 g in series [2]; -1 g in series [3]; “Non-toxic” in series [4]; -0.3 g in series [6]; “Non-toxic” in [9]; -0.9 g in series [10]. Also, the Activity result in series [11] is “Non-toxic”; in series [13], -0.6 g; in series [14], “Non-toxic”; in [15], 0.5 g; in [17] it was “Non-toxic”; in series [18] it was “Non-toxic”.
